Measured values as given in ChEMBL document CHEMBL1145535, “Clonal diversity and resistance mechanisms in tetracycline-nonsusceptible Streptococcus pneumoniae isolates in Poland” (2007).
Values after ≈ are worked out from the molar mass of the structure shown.

Experiments:
Type in all cases: functional
Streptococcus pneumoniae [1] = test: Antimicrobial activity against Streptococcus pneumoniae ATCC 49619
Method in brief: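 MICs determined by broth microdilution as recommended by CLSI. Agents tested included tetracycline, doxycycline, penicillin G, erythromycin and chloramphenicol. Tigecycline results were interpreted against FDA breakpoints.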

Streptococcus pneumoniae [2] = test: Antimicrobial susceptibility of tetracycline-resistant Streptococcus pneumoniae from respiratory tract disease patient assessed as percent susceptible isolates
Method in brief: (§1)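 MICs determined for all tetracycline-resistant isolates by broth microdilution per CLSI recommendations. Agents tested included tetracycline, doxycycline, penicillin G, erythromycin and chloramphenicol. FDA breakpoints were applied to categorize tigecycline results.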

Streptococcus pneumoniae [3] = test: Antimicrobial susceptibility of tetracycline-resistant Streptococcus pneumoniae from respiratory tract disease patient assessed as percent resistant isolates; method in brief: as §1

SMILES | MIC50 (Streptococcus pneumoniae [1]) [µg/mL] | MIC90 (Streptococcus pneumoniae [1]) [µg/mL] | Activity (Streptococcus pneumoniae [2]) [%] | Activity (Streptococcus pneumoniae [3]) [%]
CO/N=C(\C(=O)N[C@@H]1C(=O)N2C(C(=O)O)=C(COC(C)=O)CS[C@H]12)c1csc(N)n1 [CEFOTAXIME] | 0.015 (≈ 0.0329 µM) | 1 (≈ 2.2 µM) | 93.8 | 2.1
O=C(N[C@H](CO)[C@H](O)c1ccc([N+](=O)[O-])cc1)C(Cl)Cl [CHLORAMPHENICOL] | 4 (≈ 12.4 µM) | 16 (≈ 49.5 µM) | 70.7 | 39.2
CCC[C@@H]1C[C@@H](C(=O)N[C@@H]([C@H]2O[C@H](SC)[C@H](O)[C@@H](O)[C@H]2O)[C@H](C)Cl)N(C)C1 [CLINDAMYCIN] | ≤ 0.03 | > 4 | 76.9 | 23.1
C[C@H]1c2cccc(O)c2C(=O)C2=C(O)[C@]3(O)C(=O)C(C(N)=O)=C(O)[C@@H](N(C)C)[C@@H]3[C@@H](O)[C@@H]21.O [DOXYCYCLINE] | 4 | 8 | 19.9 | 25.2
CC[C@H]1OC(=O)[C@H](C)[C@@H](O[C@H]2C[C@@](C)(OC)[C@@H](O)[C@H](C)O2)[C@H](C)[C@@H](O[C@@H]2O[C@H](C)C[C@H](N(C)C)[C@H]2O)[C@](C)(O)C[C@@H](C)C(=O)[C@H](C)[C@@H](O)[C@]1(C)O [ERYTHROMYCIN] | ≤ 0.25 | > 16 | 72.4 | 26.4
C[C@H]1COc2c(N3CCN(C)CC3)c(F)cc3c(=O)c(C(=O)O)cn1c23.C[C@H]1COc2c(N3CCN(C)CC3)c(F)cc3c(=O)c(C(=O)O)cn1c23.O [LEVOFLOXACIN] | 1 | 1 | 98.8 | 0.4
CC(=O)NC[C@H]1CN(c2ccc(N3CCOCC3)c(F)c2)C(=O)O1 [LINEZOLID] | 1 (≈ 2.96 µM) | 1 (≈ 2.96 µM) | 100 | 
C[C@@H](O)[C@H]1C(=O)N2C(C(=O)O)=C(S[C@@H]3CN[C@H](C(=O)N(C)C)C3)[C@H](C)[C@H]12 [MEROPENEM] | ≤ 0.015 | 0.5 (≈ 1.3 µM) | 86.8 | 0.4
CN(C)c1ccc(O)c2c1C[C@H]1C[C@H]3[C@H](N(C)C)C(O)=C(C(N)=O)C(=O)[C@@]3(O)C(O)=C1C2=O [MINOCYCLINE] | 4 (≈ 8.74 µM) | 8 (≈ 17.5 µM) | 24.4 | 38.8
CC1(C)S[C@@H]2[C@H](NC(=O)Cc3ccccc3)C(=O)N2[C@H]1C(=O)O [PENICILLIN G] | 0.015 (≈ 0.0449 µM) | 2 (≈ 5.98 µM) | 74 | 14.9
CO[C@H]1/C=C/O[C@@]2(C)Oc3c(C)c(O)c4c(O)c(c(/C=N/N5CCN(C)CC5)c(O)c4c3C2=O)NC(=O)/C(C)=C\C=C\[C@H](C)[C@H](O)[C@@H](C)[C@@H](O)[C@@H](C)[C@H](OC(C)=O)[C@@H]1C [RIFAMPIN] | ≤ 0.03 | ≤ 0.03 | 98.8 | 0.8
CC[C@H]1OC(=O)[C@H](C)C(=O)[C@H](C)[C@@H](O[C@@H]2O[C@H](C)C[C@H](N(C)C)[C@H]2O)[C@](C)(OC)C[C@@H](C)C(=O)[C@H](C)[C@H]2N(CCCCn3cnc(-c4cccnc4)c3)C(=O)O[C@]12C [TELITHROMYCIN] | ≤ 0.015 | ≤ 0.015 | 98.8 | 0.4
CN(C)[C@@H]1C(O)=C(C(N)=O)C(=O)[C@@]2(O)C(O)=C3C(=O)c4c(O)cccc4[C@@](C)(O)[C@H]3C[C@@H]12 [TETRACYCLINE] | 32 (≈ 72 µM) | 64 (≈ 144 µM) |  | 100
CN(C)c1cc(NC(=O)CNC(C)(C)C)c(O)c2c1C[C@H]1C[C@H]3[C@H](N(C)C)C(O)=C(C(N)=O)C(=O)[C@@]3(O)C(O)=C1C2=O [TIGECYCLINE] | 0.015 (≈ 0.0256 µM) | 0.03 (≈ 0.0512 µM) | 100 | 
COc1cc(Cc2cnc(N)nc2N)cc(OC)c1OC [TRIMETHOPRIM] | 2 (≈ 6.89 µM) | 8 (≈ 27.6 µM) | 30.2 | 38.4
CN[C@H](CC(C)C)C(=O)N[C@H]1C(=O)N[C@@H](CC(N)=O)C(=O)N[C@H]2C(=O)N[C@H]3C(=O)N[C@H](C(=O)N[C@H](C(=O)O)c4cc(O)cc(O)c4-c4cc3ccc4O)[C@H](O)c3ccc(c(Cl)c3)Oc3cc2cc(c3O[C@@H]2O[C@H](CO)[C@@H](O)[C@H](O)[C@H]2O[C@H]2C[C@](C)(N)[C@H](O)[C@H](C)O2)Oc2ccc(cc2Cl)[C@H]1O [VANCOMYCIN] | 0.25 (≈ 0.173 µM) | 0.5 (≈ 0.345 µM) | 100 | 
